PMC4650587 (Cell Research, 2014)
Entries after “also recorded” stand apart in the source; their conditions may differ. Where two headings read alike, the source gives them in different places.

How the values were obtained:
AMPK = conditions: cited from earlier work
[1] = test system: AID-αRIM / core AMPK(α1[395-550]-β2[187-272]-γ1); assay: AlphaScreen interaction between biotinylated core AMPK and His6GST-AID-αRIM; type: binding, human; conditions: wild-type AID-αRIM; AMP 0.2 mM, ATP 1 mM
Summary of the method: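 Two-protein AlphaScreen pairing 100 nM His6-tagged protein on nickel acceptor beads with 100 nM biotin-tagged protein on streptavidin donor beads. Biotinylated core AMPK (α1[395-550]-β2[187-272]-γ1) was an avitag fusion biotinylated in E. coli by co-expressed BirA with 40 μM biotin. Reactions ran in 50 mM MOPS pH 7.4, 50 mM NaF, 50 mM CHAPS, 0.1 mg/ml BSA, 0.2 mM AMP, 1 mM ATP.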

human α1β2γ1 AMPK [2] = biological target: human α1β2γ1 AMPK (Homo sapiens, UniProt P54619); type: biochemical
Sequence of human α1β2γ1 AMPK (Homo sapiens, UniProt P54619) (P54619 24-327, one chain of several): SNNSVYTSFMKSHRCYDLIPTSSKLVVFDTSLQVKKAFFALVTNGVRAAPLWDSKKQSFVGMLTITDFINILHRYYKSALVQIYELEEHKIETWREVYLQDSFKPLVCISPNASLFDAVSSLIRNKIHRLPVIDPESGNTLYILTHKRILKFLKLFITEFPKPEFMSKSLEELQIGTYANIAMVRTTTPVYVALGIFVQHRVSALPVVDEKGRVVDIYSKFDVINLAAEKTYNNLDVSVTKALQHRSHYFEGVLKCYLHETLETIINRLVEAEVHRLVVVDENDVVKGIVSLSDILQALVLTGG
Sequence of human α1β2γ1 AMPK (Homo sapiens, UniProt P54619) (Q13131 20-559 partner, one chain of several): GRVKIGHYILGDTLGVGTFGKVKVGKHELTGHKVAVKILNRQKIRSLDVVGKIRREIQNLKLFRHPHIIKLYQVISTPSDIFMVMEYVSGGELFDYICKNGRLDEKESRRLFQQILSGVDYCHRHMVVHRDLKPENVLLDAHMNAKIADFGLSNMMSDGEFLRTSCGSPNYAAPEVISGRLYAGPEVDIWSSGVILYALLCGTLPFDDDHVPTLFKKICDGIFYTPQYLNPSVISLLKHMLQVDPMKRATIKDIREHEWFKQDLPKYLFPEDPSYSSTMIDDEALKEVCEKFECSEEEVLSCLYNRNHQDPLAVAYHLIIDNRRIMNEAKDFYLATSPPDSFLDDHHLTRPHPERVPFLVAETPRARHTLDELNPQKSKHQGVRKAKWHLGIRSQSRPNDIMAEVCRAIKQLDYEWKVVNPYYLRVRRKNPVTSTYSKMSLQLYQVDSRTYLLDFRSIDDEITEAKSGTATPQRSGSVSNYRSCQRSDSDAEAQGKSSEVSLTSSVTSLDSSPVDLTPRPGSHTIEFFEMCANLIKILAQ

[3] = biological target: CBM-KD interaction of AMPK; assay: AlphaScreen interaction between isolated biotin-CBM and His6-KD in trans; type: binding, human
Summary of the method: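 Biotin-CBM (β2[75-163] avitag, biotinylated in vivo) was split in two. One half was phosphorylated in trans by CaMKKβ-phosphorylated His6-KD (CBM:KD 50:1, 4 h, RT), then freed of KD by Ni column and size exclusion. 100 nM biotin-CBM on streptavidin donor beads was paired with 100 nM His6-KD on Ni acceptor beads. Buffer: 50 mM MOPS pH 7.4, 50 mM NaF, 50 mM CHAPS, 0.1 mg/ml BSA.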

rat liver AMPK = conditions: cited from earlier work
holo-AMPK = assay: AlphaScreen CBM-KD interaction in holo-AMPK; type: binding, human; conditions: glycogen 0.5 mg/ml, cyclodextrin 2 mM
[4] = test system: recombinant, E. coli-expressed AMPK; conditions: cited from earlier work
human α1β2γ1 AMPK [5] = assay: Radioactive kinase assay; type: biochemical; conditions: phosphorylated AMPK; 1 mg/ml glycogen
[6] = biological target: T1, AMPK γ1(24-327), γ-subunit of the crystallised holo-AMPK (human, UniProt P54619 24-327); assay: crystal structure
T1 sequence (P54619 24-327): as the sequence (P54619 24-327, one chain of several) above

[7] = biological target: T1, AMPK γ1(24-327), γ-subunit of the …; assay: crystal structure; remark: listed apart in the source

In the case of `N#Cc1c(O)c2c(-c3ccc(-c4ccccc4O)cc3)csc2[nH]c1=O` [A769662], the “effect on kinase activity” value (AMPK) is given as “increase kinase activity”.

In the case of `Nc1ncnc2c1ncn2[C@@H]1O[C@H](COP(=O)(O)O)[C@@H](O)[C@H]1O` [AMP], the “effect on AID-αRIM / core AMPK interaction signal” value [1] is reported as “increased” and the “change of luminescence signal, α-γ tagged AMPK” value (human α1β2γ1 AMPK [2]; 2 μM AMP) is reported as “doubled the luminescence signal”.

For `Nc1ncnc2c1ncn2[C@@H]1O[C@H](COP(=O)(O)OP(=O)(O)OP(=O)(O)O)[C@@H](O)[C@H]1O` [ATP], the “effect on AID-αRIM / core AMPK interaction signal” value [1] was “decreased” and the “change of luminescence signal, α-γ tagged AMPK” value (human α1β2γ1 AMPK [2]; 1 mM ATP) was “decreased the signal by a factor of two”.

For `Cc1ccc(Oc2nc3cc(-c4ccc5c(ccn5C)c4)c(Cl)cc3[nH]2)cc1C(=O)O` [compound 991], the “effect on kinase activity” value (AMPK) is listed as “increase kinase activity”.

In the case of `OC[C@H]1O[C@@H]2O[C@H]3[C@H](O)[C@@H](O)[C@@H](O[C@H]4[C@H](O)[C@@H](O)[C@@H](O[C@H]5[C@H](O)[C@@H](O)[C@@H](O[C@H]6[C@H](O)[C@@H](O)[C@@H](O[C@H]7[C@H](O)[C@@H](O)[C@@H](O[C@H]8[C@H](O)[C@@H](O)[C@@H](O[C@H]1[C@H](O)[C@H]2O)O[C@@H]8CO)O[C@@H]7CO)O[C@@H]6CO)O[C@@H]5CO)O[C@@H]4CO)O[C@@H]3CO` [cyclodextrin, β-cyclodextrin hydrate], the “effect on CBM-KD interaction signal” value ([3]; non-phosphorylated CBM, cyclodextrin 2 mM) is given as “greatly reduced the interaction; also recorded: strongly reduced the interaction”, the “effect on CBM-KD interaction signal” value ([3]; phosphorylated CBM, cyclodextrin 2 mM) is given as “mildly; also recorded: only weakly reduced the interaction” and the “effect on activity of immunoprecipitated native rat liver AMPK” value (rat liver AMPK) is given as “more substantially inhibit”. For the same molecule, the “effect on AlphaScreen signal of holo-AMPK (CBM-KD)” value (“effect on AlphaScreen signal” below) (holo-AMPK; phosphorylated AMPK) was “smaller decrease” and the “effect on catalytic activity of recombinant AMPK” value [4] was “mildly inhibit”.

For glycogen, the “effect on CBM-KD interaction signal” value ([3]; phosphorylated and non-phosphorylated CBM, glycogen 0.5 mg/ml) is listed as “almost abolished this interaction”, the “effect on activity of immunoprecipitated native rat liver AMPK” value (rat liver AMPK) is listed as “more substantially inhibit” and the “effect on activity of purified rat liver AMPK” value (rat liver AMPK; purified rat liver AMPK) is listed as “did not detect an effect”. For the same molecule, the “effect on AMPK catalytic activity” value (human α1β2γ1 AMPK [5]) was “failed to detect an effect”, the “effect on AlphaScreen signal” value (holo-AMPK; non-phosphorylated AMPK) was “significant (P < 0.01) signal decrease” and the “effect on AlphaScreen signal” value (holo-AMPK; phosphorylated AMPK) was “smaller decrease”. For the same molecule, the “effect on catalytic activity of recombinant AMPK” value [4] was “mildly inhibit”.

B1: phosphorylated AMPK β2(76-272), β-subunit of the crystallised phosphorylated holo-AMPK (domain or fragment)
chain: ARPTVIRWSEGGKEVFISGSFNNWSTKIPLIKSHNDFVAILDLPEGEHQYKFFVDGQWVHDPSEPVVTSQLGTINNLIHVKKSDFEVFDALKLDSMESSETSCRDLSSSPPGPYGQEMYAFRSEERFKSPPILPPHLLQVILNKDTNISCDPALLPEPNHVMLNHLYALSIKDSVMVLSATHRYKKKYVTTLLYKPI
modifications: phosphoserine at 108 (autophosphorylated)
B1: binds [6].

B2: non-phosphorylated AMPK β2(76-272), β-subunit of the crystallised non-phosphorylated holo-AMPK (domain or fragment)
chain: ARPTVIRWSEGGKEVFISGSFNNWSTKIPLIKSHNDFVAILDLPEGEHQYKFFVDGQWVHDPSEPVVTSQLGTINNLIHVKKSDFEVFDALKLDSMESSETSCRDLSSSPPGPYGQEMYAFRSEERFKSPPILPPHLLQVILNKDTNISCDPALLPEPNHVMLNHLYALSIKDSVMVLSATHRYKKKYVTTLLYKPI
B2: binds [7].
